Experiment [1] relates to Encephalitozoon cuniculi. As to the kind of experiment: In vitro growth inhibitory activity against Encephalitozoon cuniculi grown on RK-13 cells infected as a monolayer at concentration of 100 uM. Format: functional. Summed up: (§1)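 RK-13 monolayers were infected with E. cuniculi, with 50–80% of control cells infected. Compound was added to duplicate wells for 7 days, and drug-containing medium was replaced on days 3 and 6. On day 8, cells were fixed overnight, Giemsa-stained and counted by inverted microscope at 400× in five confluent fields (240 cells/field). Percentage of infected cells was compared with untreated controls. Values came from three to five growth curves.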

Experiment [2] concerns Trypanosoma brucei. The experiment can be described thus: In vitro growth inhibitory activity against Trypanosoma brucei strain LAB110. Format: functional, organism-based.
In experiment [3] the test system is Trypanosoma brucei. The experiment can be described thus: In vitro growth inhibitory activity against Trypanosoma brucei strain K243. Format: functional, organism-based.
In experiment [4] the test system is Trypanosoma brucei. As to the kind of experiment: In vitro growth inhibitory activity against Trypanosoma brucei strain K243 (As-10-3). Format: functional, organism-based.
Experiment [5] deals with Trypanosoma brucei. The experiment can be described thus: In vitro growth inhibitory activity against Trypanosoma brucei strain K269. The format is functional, organism-based.
The subject of experiment [6] is Encephalitozoon cuniculi. The experiment can be described thus: In vitro growth inhibitory activity against Encephalitozoon cuniculi grown on RK-13 cells infected as a monolayer. The format is functional, organism-based. The essentials: as §1
In experiment [7] the test system is Encephalitozoon cuniculi. The experiment can be described thus: In vitro growth inhibitory activity against Encephalitozoon cuniculi grown on RK-13 cells infected as a monolayer at concentration of 250 uM. The format is functional. The essentials: as §1
Experiment [8] relates to Encephalitozoon cuniculi. The experiment can be described thus: In vitro growth inhibitory activity against Encephalitozoon cuniculi grown on RK-13 cells infected as a monolayer at concentration of 500 uM. The format is functional. The essentials:
as §1

Experiment [9] deals with Encephalitozoon cuniculi. The experiment can be described thus: In vitro growth inhibitory activity against Encephalitozoon cuniculi grown on RK-13 cells infected as a monolayer at concentration of 50 uM. The format is functional. Summed up:
as §1

Usually inhibition stands for how much of the control response was suppressed. For orientation: IC50 means the concentration needed to halve the response being measured. Low values mean inhibition by little substance, high ones a need for much substance.

The structures appear in SMILES notation.

`c1ccc(CNCCCNCC2CCCC(CNCCCNCc3ccccc3)C2)cc1` (centres undefined) yielded an inhibition at 100 µM with Encephalitozoon cuniculi [1] of 86%. Further, the IC50 in the experiment on Trypanosoma brucei [2] came to 4.05 µM; in the experiment with Trypanosoma brucei [3], 4.15 µM; in the experiment with Trypanosoma brucei [4], 56 µM; with Trypanosoma brucei [5] it was 5.1 µM.
As to `CCNCCCNCCCCCCCNCCCNC[C@@H](C)CC`, the IC50 with Trypanosoma brucei [2] stood at 0.31 µM; with Trypanosoma brucei [3], 0.38 µM; with Trypanosoma brucei [4] it was 0.79 µM.
As to `c1ccc(-c2ccccc2CNCCCNCCCCCCCNCCCNCc2ccccc2-c2ccccc2)cc1`, the IC50 is 0.47 µM in the experiment with Encephalitozoon cuniculi [6]; 0.24 µM in the experiment with Trypanosoma brucei [2]; 0.19 µM in the experiment on Trypanosoma brucei [3]; 0.2 µM in the experiment with Trypanosoma brucei [4]; 0.75 µM in the experiment with Trypanosoma brucei [5].
`C(CNCC1CCC1)CNCC1CCCC(CNCCCNCC2CCC2)C1` (centres undefined) showed an inhibition at 250 µM in the experiment with Encephalitozoon cuniculi [7] of 100%.
For `C1CCCC(CNCCCNCC2CCCC(CNCCCNCC3CCCCCC3)C2)CC1` (centres undefined), in the experiment on Encephalitozoon cuniculi [1], testing at 100 µM gave an inhibition of 100%. Moreover, the IC50 with Trypanosoma brucei [2] is 3.25 µM; in the experiment on Trypanosoma brucei [3], 14 µM; in the experiment with Trypanosoma brucei [4], 2.15 µM; in the experiment on Trypanosoma brucei [5], 1.71 µM.
As to `CCNCCCNC1C=CC(N)CCC1` (centres undefined), the IC50 with Encephalitozoon cuniculi [6] was 36 µM; in the experiment with Trypanosoma brucei [2] it was > 100 µM; in the experiment on Trypanosoma brucei [3], > 100 µM.
On to `N[C@H]1C=CC(NCCCNCC2CC2)C1` (some centres undefined), for which the values for the IC50 in the experiment with Encephalitozoon cuniculi [6], with Trypanosoma brucei [2] and with Trypanosoma brucei [3] were 204 µM, > 100 µM and > 100 µM, respectively.
With `CCNCCCNCCCNCCCNCC` [BIS(ETHYL)NORSPERMINE], the IC50 with Trypanosoma brucei [2], with Trypanosoma brucei [3], in the experiment on Trypanosoma brucei [4] and in the experiment on Trypanosoma brucei [5] was > 100 µM throughout.
As to `CC[C@H](C)CNCCCNCCCCCCCNCCCN`, the inhibition at 500 µM in the experiment with Encephalitozoon cuniculi [8] amounted to 87%.
Consider `N[C@@H]1C=C[C@@H](NCCCNCC2CCCC(CNCCCN[C@H]3C=C[C@H](N)C3)C2)C1` (some centres undefined), for which 100 µM produced 100% inhibition in the experiment with Encephalitozoon cuniculi [1].
`N[C@H]1C=CC(NCCCNCC2CCCCCC2)CCC1` (some centres undefined) gave an inhibition at 100 µM in the experiment with Encephalitozoon cuniculi [1] of 76%.
Turning to `CCC(C)CNCCCNCCCCCCCNCCCNCC(C)CC` (centres undefined), testing at 50 µM in the experiment on Encephalitozoon cuniculi [9] gave an inhibition of 47%. For the same molecule, the IC50 in the experiment with Trypanosoma brucei [2] is 0.031 µM; with Trypanosoma brucei [3], 0.04 µM; in the experiment with Trypanosoma brucei [4], 0.165 µM.
`C(CNCC1CC1)CNCC1CCCC(CNCCCNCC2CC2)C1` (centres undefined) returned an inhibition at 100 µM in the experiment with Encephalitozoon cuniculi [1] of 100%. Moreover, the IC50 in the experiment with Trypanosoma brucei [2] is 73 µM; with Trypanosoma brucei [3], 81.5 µM; in the experiment on Trypanosoma brucei [4], > 100 µM; in the experiment with Trypanosoma brucei [5], > 100 µM.
In the experiment with Encephalitozoon cuniculi [9], `COc1ccccc1CNCCCNCCCCCCCNCCCNCc1ccccc1OC` showed an inhibition at 50 µM of 100%. Further, the IC50 in the experiment on Trypanosoma brucei [2] was 22 µM; with Trypanosoma brucei [3], 18.5 µM; in the experiment with Trypanosoma brucei [4], 5.5 µM; in the experiment with Trypanosoma brucei [5], 16.5 µM.
As for `CCNCCCNCC1CCCC(N)CC1` (centres undefined), the IC50 was 232 µM with Encephalitozoon cuniculi [6], > 100 µM with Trypanosoma brucei [2] and > 100 µM in the experiment with Trypanosoma brucei [3].

The values above are taken from ChEMBL document CHEMBL1134104, “Novel alkylpolyamine analogues that possess both antitrypanosomal and antimicrosporidial activity” (Bioorg Med Chem Lett, 2001).
